Screens (PubChem)
Compounds with a hit are over-represented: about 2.4% of the library has one in this group of screens.
H9c2 protect – myocardial damage modulation in H9c2 cells; H9c2 cardiomyocytes, H2O2 injury protection, ATPLite, 2 h; 360,000 compounds, 0.63% hits; protection from H2O2 cell death, % at 20 µM;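 active means compounds giving at least 50% protection of heart cells from peroxide-induced death in the single-dose screen, raw or plate-pattern-corrected value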
CTSL1 counter – counter-screen for PFM18AAP inhibitors: inhibitors of F. hepatica cathepsin L1 | recombinant F. hepatica cathepsin L1, Z-Leu-Arg-MCA fluorescence | inhibition, % at 5.96 µM | 300,000 compounds, 0.49% hits | AID 1906;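 active means inhibition above the mean of all tested compounds plus 3 SD, set per screening campaign, cut at about 17% in these data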
p-CIP stab down – lowers stability of the mouse p/CIP coactivator protein; Q05BA5; F442A p/CIP-EGFP cells, EGFP fluorescence, 16 h; decrease of EGFP signal, % at 10 µM; 290,000 compounds, 0.01% hits; AID 1984;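 active means EGFP signal decrease of at least 30% at 10 µM or well 3 SD below plate mean, unless failing retest; inactive means the rest, including hits failing retest or dose response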
T cruzi inh – blocks replication of Trypanosoma cruzi; T. cruzi beta-gal in NIH3T3, luminescence, 90 h; inhibition, % (concentration not given with the values); 300,000 compounds, 1.4% hits; AID 1885;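 active means mean inhibition across valid replicates above about 55%, limit read from the data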;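 further: signal also drops with host cell toxicity which is not excluded here; higher percent means less beta-gal luminescence so fewer parasites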
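assay system = mouse NIH/3T3 fibroblasts infected with β-gal-expressing T. cruzi Tulahuen C4 | input = 5,000 NIH/3T3 host cells per well | buffer or medium = DMEM plus 2% FBS | timing = 3 h host attachment, then at least 90 h co-culture | measured by = GalScreen luminescence, 60 min | evaluation = luminescence reflecting intracellular parasite burden, expressed as percent inhibition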
PP5 inh – inhibitors of human protein phosphatase 5 (PP5); 320,000 compounds, 0.18% hits; purified PP5c, OMFP substrate fluorescence; inhibition, % at 6.7 µM; P53041; AID 1987;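 active means inhibition above the campaign's mean inhibition across all tested compounds plus 3 SD, cut at about 9.5% in these data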
GASC-1 inh – blocks human GASC-1 demethylase activity; Q9H3R0; GST-JMJD2C(1-420) H3K9me3 demethylation, DELFIA europium; inhibition, % at 2.35 µM; 330,000 compounds, 0.069% hits; AID 2099;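 active means more than half of a compound's replicate wells show inhibition beyond 50%, single wells judged on their own value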;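 further: signal counts dimethyl H3K9 product captured on neutravidin plate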
Each line names hits and unclear results; the compound was inactive in the other large screens; ! = not confirmed by another sample.

O=C(CNC(=O)c1ccncc1)N/N=C/c1cc(Br)ccc1O	none
CCc1ccc(-c2nc(CN3CCC(C(=O)NCCN(CC)c4ccccc4)CC3)c(C)o2)cc1	none
COc1ccccc1N1CCN(C(=O)c2ccc3[nH]c4c(c3c2)CC(C)CC4)CC1 (configuration not stated)	T cruzi inh 57.0
CN1CCC(N(C)C(=O)c2ccccc2Nc2ccc(SC(F)F)cc2)CC1	T cruzi inh 59
Nc1cc2c(cc1Br)[nH]c(=O)c1ccccc12	none (no result: CTSL1 counter, p-CIP stab down, T cruzi inh, PP5 inh, GASC-1 inh)
CCCc1c(C(=O)N/N=C/c2ccc(OCc3ccccc3)c(OC)c2)nnn1-c1nonc1N	CTSL1 counter 17
CCCCCn1nc(C(=O)OCC(=O)c2c(N)n(C)c(=O)n(C)c2=O)c2ccccc2c1=O	H9c2 protect 66
CC12CCC(O)CC1=CCC1C2CCC2(C)C1CCC21CCC(=O)O1 (configuration not stated)	none
COc1ccc(CN(C)C(=O)C(Cc2ccccc2)NC(=O)c2ccccc2)cc1F (configuration not stated)	H9c2 protect 50.2 (no result: CTSL1 counter, p-CIP stab down, T cruzi inh, PP5 inh, GASC-1 inh)
CC1(C)C(=O)Nc2ccccc2N1C(=O)Cn1ncc(Cl)c(Cl)c1=O	T cruzi inh 55
CCOC(=O)C1C(=O)NC(SCC(=O)OC)=C(C#N)C1c1ccccc1OCC (configuration not stated)	H9c2 protect 72.0
COc1cc(/C=N/Nc2nncn2/N=C/c2ccc(O)c(OC)c2)ccc1O	none
O=C(/C=C/c1ccc([N+](=O)[O-])cc1)Nc1cccnc1	none
O=C(COC(=O)c1ccc2c(c1)C(=O)N(Cc1ccncc1)C2=O)Nc1cccc2ccccc12	CTSL1 counter 19
CCCN1CCN(CCCNC(=O)c2ccc(CS(=O)c3ccc(OC)cc3)o2)CC1 (configuration not stated)	none
CC(C)(C)c1nc(SCC(=O)Nc2nc3c(s2)CCCC3)c2ccccc2n1	T cruzi inh 59.2
COc1cc(-c2nc(-c3ccc4c(c3)-c3ccccc3S4(=O)=O)c(-c3ccccc3)[nH]2)cc(OC)c1OC	T cruzi inh 58.7
O=S(=O)(c1ccc(F)cc1)c1nc(-c2ccccc2F)oc1N1CCCCC1	T cruzi inh 70.7
O=[N+]([O-])c1ccc2c(OCc3nnc(-c4ccccc4Br)o3)ncnc2c1	T cruzi inh 71.5
O=C(NNc1ccccc1)C(=O)NNS(=O)(=O)c1ccc([N+](=O)[O-])cc1	T cruzi inh 61
CCOc1ccc2nc(NC(=O)c3cccc(-c4cc5ccccc5oc4=O)c3)sc2c1	none
CCn1c(=O)c(C(=O)NCCc2ccc(Cl)cc2)c(O)c2ccccc21	GASC-1 inh 60.2
CCC(=O)NC(c1ccccc1OC)c1ccc2cccnc2c1O (configuration not stated)	T cruzi inh 59.5
CC(C)(C)n1nc2c(c1NC(=O)c1cc(Cl)ccc1[N+](=O)[O-])CS(=O)(=O)C2	none
CCN1CCCc2cc(CN(CCN3CCOCC3)C(=S)Nc3ccc(OC)c(OC)c3)ccc21	none
Oc1c(C(c2cccs2)N2CCN(c3ccccc3)CC2)ccc2cccnc12 (configuration not stated)	none (no result: H9c2 protect, T cruzi inh)
Cn1c(SCC(=O)Nc2cccnc2Cl)nc2ccccc21	none (no result: CTSL1 counter, p-CIP stab down, T cruzi inh, PP5 inh)
CCN(CCCNC(=O)CCCOc1cc(=O)n(C)c2ccccc12)Cc1ccccc1	T cruzi inh 55.1
Cc1oc(-c2cccc(Cl)c2)nc1CN1CCCC(C(=O)NCCCN2CCOCC2)C1 (configuration not stated)	T cruzi inh 62.6
CCC1CCCCN1C(=O)COC(=O)c1cc(C)nc2ccccc12 (configuration not stated)	none (no result: CTSL1 counter, p-CIP stab down, T cruzi inh)
c1ccc(Nc2ccccn2)cc1	none
Cc1cccc(CSCC(=O)N2CCN(S(=O)(=O)c3ccccc3C#N)CC2)c1	none (no result: CTSL1 counter, p-CIP stab down, T cruzi inh, PP5 inh, GASC-1 inh)
Cc1nc2ccccc2c(=O)n1/N=C/c1cc(Br)ccc1O	H9c2 protect 54
O=c1c2ccccc2nc2c3ccccc3c(NCCO)nn12	H9c2 protect 58
N#Cc1ccc(NC(=O)Nc2ccc(Cl)cc2)cc1	T cruzi inh 71
COc1ccc(OC)c(/C=N/Nc2nncn2/N=C/c2cc(OC)ccc2OC)c1	H9c2 protect 80.9
O=C(/C=C/c1ccc(F)cc1)NC(=S)NNC(=O)c1cnccn1	H9c2 protect 52, T cruzi inh inconclusive
CC(=O)Oc1ccc2c(C)cc(=O)oc2c1	H9c2 protect 60.8
COc1cc(/C=C2\SC(N3CCc4ccccc4C3)=NC2=O)cc(OC)c1OC	H9c2 protect 52
COC(=O)[C@@]12CCCCN1[C@H](c1ccc(-c3cc(C(C)=O)cs3)cc1)[C@H]1C(=O)N(C)C(=O)[C@H]12	H9c2 protect 56 (no result: p-CIP stab down)
CC1CCC(C(C)C)C(OC(=O)Cn2c(-c3ccc(Br)cc3)[n+](C)c3ccccc32)C1 (configuration not stated)	T cruzi inh 62.9!
O=C(CNC(=O)c1ccco1)N/N=C/c1cc(Br)ccc1O	none
CN1C2CCC1CC(NC(=O)c1cc(Cl)cc3[nH]cnc13)C2 (configuration not stated)	none
Cc1ccc(F)cc1C(=O)N1CCCC(c2cc(C(=O)NCc3ccc(F)cc3)no2)C1 (configuration not stated)	none (no result: CTSL1 counter, p-CIP stab down, T cruzi inh, PP5 inh, GASC-1 inh)
O=C(Cc1ccc([N+](=O)[O-])cc1)Nc1cc(C(F)(F)F)cc(C(F)(F)F)c1	T cruzi inh 70.4
COC(=O)[C@@]1(Cc2ccccc2)[C@H]2C(=O)N(C)C(=O)[C@H]2[C@H]2CN=C(SCc3ccc(Cl)cc3)N21	none (no result: CTSL1 counter, p-CIP stab down, T cruzi inh, PP5 inh, GASC-1 inh)
O=C(NC1CCCCC1)c1cc(S(=O)(=O)N2CCOCC2)ccc1Cl	none
CC(=O)c1ccc(N(CC(=O)NC2CCCC2)C(=O)CCC(=O)Nc2cc(C)on2)cc1	none
COc1ccc(-c2nn(-c3ccccc3)cc2C(=O)N/N=C/c2ccc([N+](=O)[O-])o2)cc1	T cruzi inh 90.2
Cc1ccc(Nc2nc(CSc3nnc(-c4cccnc4)n3-c3ccccc3C)cs2)cc1	CTSL1 counter 47.1
COc1cc(/C=N/NC(=O)c2ccncc2)ccc1OCC(=O)Nc1ccc(C)c(C)c1	H9c2 protect 52.0
O=C(CSc1nnc(-c2cccnc2)o1)c1cc2ccccc2oc1=O	H9c2 protect 51
CCN1CCCc2cc(CN(CCN3CCOCC3)C(=S)Nc3ccc(OC)c(Cl)c3)ccc21	T cruzi inh 59.1
Oc1oc(-c2ccccc2)nc1C=NCc1ccncc1	CTSL1 counter 36.2
CC1(C(=O)NS(=O)(=O)c2ccccc2Cl)CCN1C(=O)C1(c2ccc(Cl)cc2)CCC1 (configuration not stated)	none (no result: CTSL1 counter, p-CIP stab down, T cruzi inh, PP5 inh, GASC-1 inh)
